Experimental data reported in ChEMBL document CHEMBL1145996 (J Med Chem, 2003).

What follows are compounds tested on Leishmania donovani (assay: Antileishmanial activity of compound against leishmania donovani was determined in luciferase assay).
Type: functional, organism-based
How it was run: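 Transgenic Leishmania donovani promastigotes expressing firefly luciferase, 2×10^6 cell/mL, exposed to compound dilutions in 96-well plates at 26°C for 72 h; growth read by luciferase luminescence (Steady Glo). At least six concentrations, each in duplicate; mean values used for growth inhibition curves and IC50. Pentamidine and amphotericin B as standards.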

SMILES | IC50 [µM]
CC1(C)OO[C@]23CCCC[C@H]2C(C)(C)C(=O)O[C@@H]3O1 | 204
N=C(N)c1ccc(OCCCCCOc2ccc(C(=N)N)cc2)cc1 [PENTAMIDINE] | 1.35
C[C@@H]1CC[C@H]2[C@@H](Cc3ccccc3)C(=O)O[C@@H]3O[C@@]4(C)CCC1[C@]32OO4 (stereo partly drawn) | 15.3
C[C@@H]1CC[C@H]2[C@@H](CCCc3cc(F)cc(F)c3)C(O)O[C@@H]3O[C@@]4(C)CC[C@@H]1[C@]32OO4 (stereo partly drawn) | 33
C[C@@H]1CC[C@H]2[C@@H](CCCCc3ccccc3)C(=O)O[C@@H]3O[C@@]4(C)CCC1[C@]32OO4 (stereo partly drawn) | 7.5
C[C@H]1[C@@H](O)O[C@@H]2O[C@@]3(C)CC[C@H]4[C@H](C)CC[C@@H]1[C@@]24OO3 [ARTENIMOL] | 70.3
CCCC[C@H]1C(O)O[C@@H]2O[C@@]3(C)CC[C@H]4[C@H](C)CC[C@@H]1[C@@]24OO3 (stereo partly drawn) | 383
C[C@@H]1CC[C@H]2CC(=O)O[C@@H]3O[C@@]4(CCCc5ccc(Cl)cc5)CCC1[C@@]23OO4 (stereo partly drawn) | 11.1
C[C@@H]1CC[C@H]2[C@@H](C)C(=O)O[C@@H]3OC(C)(C)OO[C@@]32[C@H]1C | 158
CC[C@@]12CC[C@H]3[C@H](C)CC[C@H]4CC(=O)O[C@H](O1)[C@]43OO2 | 177
COc1ccc(CCC[C@H]2C(=O)O[C@@H]3O[C@@]4(C)CCC5[C@H](C)CC[C@@H]2[C@]53OO4)cc1 (stereo partly drawn) | 12
C[C@@H]1CC[C@H]2CC(=O)N(Cc3ccc(Cl)cc3)[C@@H]3O[C@@]4(C)CC[C@@H]1[C@@]23OO4 | 25.5
C[C@@H]1CC[C@H]2CCO[C@@H]3O[C@@]4(C)CC[C@@H]1[C@@]23OO4 | 49.2
C[C@@H]1CC[C@H]2[C@@H](CCCc3cc(F)cc(F)c3)CO[C@@H]3O[C@@]4(C)CC[C@@H]1[C@]32OO4 | 11
CCC[C@@]12CCC3[C@H](C)CC[C@H]4CC(=O)O[C@H](O1)[C@@]34OO2 (stereo partly drawn) | 40.5
CCOC(=O)CCC12CCC3[C@H](C)CC[C@H]4CC(=O)O[C@H](O1)[C@@]34OO2 (single isomer, unassigned) | 31
C[C@@H]1CC[C@H]2[C@@H](CCCc3ccc(Cl)cc3)C(O)O[C@@H]3O[C@@]4(C)CC[C@@H]1[C@]32OO4 (stereo partly drawn) | 4.7
C[C@@H]1CC[C@H]2CC(=O)O[C@@H]3OC4(CCc5ccccc5)CC[C@@H]1[C@@]23OO4 (single isomer, unassigned) | 12.6
C[C@@H]1CC[C@H]2[C@@H](CCCc3ccc(C(F)(F)F)cc3)CO[C@@H]3O[C@@]4(C)CC[C@@H]1[C@]32OO4 | 1.8
CC(=O)O[C@@H]1O[C@@]2(C)CC[C@H]3[C@H](C)CCC[C@@]13OO2 | 148
CCCC[C@H]1C(=O)O[C@@H]2O[C@@]3(CCCCc4ccccc4)CCC4[C@H](C)CC[C@@H]1[C@]42OO3 (stereo partly drawn) | 4.5
CCCCN1C(=O)C[C@@H]2CC[C@@H](C)[C@@H]3CC[C@@]4(C)OO[C@@]23[C@H]1O4 | 44.5
C[C@@H]1CC[C@H]2[C@@H](CCCC(F)(F)F)C(=O)O[C@@H]3O[C@@]4(C)CCC1[C@]32OO4 (stereo partly drawn) | 79.3
C[C@@H]1CC[C@H]2[C@@H](C)C(=O)O[C@@H]3O[C@@]4(C)CC[C@@H]1[C@]32OO4 [ARTEMISININ] | 124
C[C@@H]1CC[C@H]2[C@@H](CCCC(F)(F)F)C(O)O[C@@H]3O[C@@]4(C)CC[C@@H]1[C@]32OO4 (stereo partly drawn) | 26.3
CCOC1O[C@@H]2O[C@]3(C)CC[C@H]4[C@H](C)CC[C@@H]([C@H]1C)C24OO3 (stereo partly drawn) | 44.8
C[C@@H]1CC[C@H]2[C@@H](CCc3ccccc3)C(=O)O[C@@H]3O[C@@]4(C)CCC1[C@]32OO4 (stereo partly drawn) | 40.3
C[C@@H]1CC[C@H]2CCO[C@@H]3OC4(CCc5ccccc5)CC[C@@H]1[C@@]23OO4 (single isomer, unassigned) | 37.7
